Active and inactive are the calls of the source.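 How the source made its calls, unless noted: active means viability loss from added drug above about 55%, and viability with drug at most 40%, in both replicates (limit read from the data, passing the limit was not always enough); inconclusive means both conditions met in only one replicate; inactive means neither replicate meets both conditions.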
Legend:
[1] = reduced viability of SK-BR-3 breast cancer cells – cell-based, 24 h, human, pilot screen (AID 572;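 active means viability at or below 10% of carrier control in both of two separate runs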;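 further: compound exposure lasted between 18 and 24 h rather than exactly 24 h; 100% = carrier-treated control wells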); conditions: SK-BR-3 viability, CellTiter-Glo luminescence, at 10 µM, stronger effect = lower value
[2] = HUVEC growth inhibition – cell-based, human, primary screen (AID 575;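 active means viability at or below 30% in both replicate assays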;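 further: 100% = median of untreated cell wells with 0.1% DMSO on each plate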); conditions: HUVEC proliferation, CellTiter-Glo luminescence, 72 h; at 10 µM; stronger effect = lower value
In short: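 Test system: HUVEC primary cells. Quantity: 1250 endothelial cells in each well. Dosing: single-point 10 µM, DMSO 0.1% final. Incubation: 72 h treatment at 37 °C. Measured by: CTG luminescence. Control set: DMSO cell controls and MePR drug controls. Plate: collagen-coated 384-well format.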

[3] = H69AR cell proliferation blockers – human, duplicate replicates, primary screen (AID 580;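 active means viability at or under a set limit in both replicates, limit being median viability minus 3 SD, cut at about 48% in these data, passing the limit was not always enough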;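 further: 100% = mean luminescence of untreated wells and 0% = no signal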); conditions: H69AR lung tumor cells viability, ATP luminescence, 72 h; at 10 µM; stronger effect = lower value
[4] = MRP1 drug-resistance reversers in H69AR cells – cell-based, doxorubicin co-treatment, pilot screen (AID 601); conditions: CellTiter-Glo, 72 h, at 10 µM; for differential viability (reversal): stronger effect = higher value
[5] = yeast transport mutant growth inhibition pilot in 384-well plates, post-Golgi transport modulator project (AID 636; in the data active means inhibition above about 31%); conditions: absorbance 615 nm, about 18 h, stronger effect = higher value
[6] = growth suppression of yeast trafficking mutant, preliminary HTS, modulators of trafficking downstream of Golgi apparatus project, 1536-format plate, OD 615 nm (AID 637; in the data active means inhibition above about 30%); conditions: yeast transport mutant growth, absorbance 615 nm, 18 h; stronger effect = higher value
[7] = H69AR cells + 2 uM doxorubicin, measured here: viability with 2 uM doxorubicin, stronger effect = lower value
[8] = H69AR cells, compound alone cytotoxicity

Compound	viability [1]	viability [2]	viability [3]	differential viability (reversal) ([4]; H69AR cells + 2 uM doxorubicin)	viability [4, 7]	viability [4, 8]	inhibition [5]	inhibition [6]
CC(=O)c1n[nH]nc1NC(=O)c1ccccc1	120% (inactive)	97.6% (inactive)	89.9% (inactive)	-6.65% (inactive)	96.6%	89.9%	-1.69% (inactive)	0.16% (inactive)
COc1ccc(OC)c(S(=O)(=O)Nc2ccccc2SC)c1	72% (inactive)	83.7% (inactive)	100% (inactive)	18.9% (inactive)	81%	100%	-5.34% (inactive)	-1.45% (inactive)
O=C(C1=C(O)C(=O)N(c2ncccn2)C1c1cccc(Cl)c1)c1ccco1 (configuration not stated)	119% (inactive)	93% (inactive)	89.2% (inactive)	-3.12% (inactive)	92.4%	89.2%	2.33% (inactive)	1.29% (inactive)
CCn1cc(C(=O)O)c(=O)c2ccc(C)nc21	106% (inactive)	92.1% (inactive)	101% (inactive)	0.53% (inactive)	100%	101%	-0.78% (inactive)	-3.83% (inactive)
Cc1ccc(-c2nnc(N3CCN(C(=O)CN4C(=O)c5ccccc5C4=O)CC3)c3ccccc23)cc1	84% (inactive)	73% (inactive)	94% (inactive)	-0.335% (inactive)	94.3%	94%	-1.23% (inactive)	-4.03% (inactive)
Nc1nnc(SCc2cc3c(cc2Cl)OCO3)s1	118% (inactive)	94.4% (inactive)	99.7% (inactive)	14.4% (inactive)	85.2%	99.7%	-2.47% (inactive)	-1.13% (inactive)
Cc1ccc(S(=O)(=O)C(C#N)c2nc3ccccc3nc2OC(C)C)cc1 (configuration not stated)	101% (inactive)	91% (inactive)	105% (inactive)	7.79% (inactive)	97.3%	105%	-4.13% (inactive)	4.55% (inactive)
Cc1cn2c(-c3ccncc3)nnc2s1	144% (inactive)	87.4% (inactive)	99.8% (inactive)	7.13% (inactive)	92.7%	99.8%	-1.23% (inactive)	3.55% (inactive)
CCOC(=O)C1(CC)NC(c2cccc(F)c2)C2C(=O)N(CC)C(=O)C21 (configuration not stated)	104% (inactive)	96.1% (inactive)	97.6% (inactive)	5.01% (inactive)	92.6%	97.6%	-3.29% (inactive)	3.06% (inactive)
CCCc1cc(=O)[nH]c(SCc2ccccc2)n1	101% (inactive)	106% (inactive)	90.4% (inactive)	8.54% (inactive)	81.9%	90.4%	1.04% (inactive)	-2.46% (inactive)
Cc1cccc(-n2nnnc2SCc2csc(-c3ccccc3)n2)c1	95% (inactive)	101% (inactive)	93.9% (inactive)	5.89% (inactive)	88%	93.9%	6.44% (inactive)	2.58% (inactive)
COc1cccc(C(=O)NC2=NCCS2)c1	109% (inactive)	100% (inactive)	96.7% (inactive)	12.1% (inactive)	84.6%	96.7%	-4.11% (inactive)	0.32% (inactive)
CCC(CC)n1[nH]c(=O)c2c(C)cc(C)nc21	81% (inactive)	103% (inactive)	105% (inactive)	14.5% (inactive)	90.5%	105%	-5.14% (inactive)	-6% (inactive)
COc1ccc(OC)c(S(=O)(=O)N2CCC(C(=O)NCc3ccccc3OC)CC2)c1	101% (inactive)	97.5% (inactive)	103% (inactive)	-0.525% (inactive)	103%	103%	0.55% (inactive)	-4.03% (inactive)
CS(=O)(=O)N(CC(=O)N1CCc2ccccc2C1)c1ccc2c(c1)OCO2	129% (inactive)	102% (inactive)	102% (inactive)	14.2% (inactive)	87.8%	102%	-1.04% (inactive)	2.13% (inactive)
COc1ccc(CN(Cc2cc3cc4c(cc3[nH]c2=O)OCO4)C(=O)NC2CCCCC2)cc1	85% (inactive)	63.9% (inactive)	96.9% (inactive)	0.835% (inactive)	96%	96.9%	1.22% (inactive)	-1.27% (inactive)
COc1ccc(Cl)cc1NC(=O)CCN1CCN(c2ccccc2C)CC1	70% (inactive)	110% (inactive)	97.1% (inactive)	5.5% (inactive)	91.6%	97.1%	-8.11% (inactive)	-0.36% (inactive)
COc1ccc(S(=O)(=O)NCCSCc2ccco2)cc1Cl	48% (inactive)	102% (inactive)	92.4% (inactive)	1.13% (inactive)	91.3%	92.4%	-6.3% (inactive)	4% (inactive)
COc1ccc2c(c1)c(CC(=O)OCC(=O)O)c(C)n2C(=O)c1ccc(Cl)cc1	133% (inactive)	66.8% (inactive)	96.2% (inactive)	5.33% (inactive)	90.9%	96.2%	-5.06% (inactive)	-0.67% (inactive)
Cc1c(N=C2SCC(=O)N2c2c(C)n(C)n(-c3ccccc3)c2=O)c(=O)n(-c2ccccc2)n1C	120% (inactive)	113% (inactive)	94.2% (inactive)	3.54% (inactive)	90.6%	94.2%	-1.43% (inactive)	-1.31% (inactive)
O=c1[nH]c(NCc2ccccc2)nc2c1CCCC2	87% (inactive)	115% (inactive)	104% (inactive)	7.85% (inactive)	96.5%	104%	-4.19% (inactive)	-10% (inactive)
COc1ccc(N=C2C(=O)Nc3ccccc32)cc1	103% (inactive)	66.7% (inactive)	75.4% (inactive)	-4.16% (inactive)	79.5%	75.4%	-0.4% (inactive)	-1.45% (inactive)
Cc1nc(C)n(C(C)CC(=O)O)n1 (configuration not stated)	103% (inactive)	127% (inactive)	103% (inactive)	5.71% (inactive)	97.2%	103%	-4% (inactive)	1.27% (inactive)
O=C(O)CSc1ncn[nH]1	87% (inactive)	102% (inactive)	109% (inactive)	0.37% (inactive)	108%	109%	-6.58% (inactive)	6.73% (inactive)
